Tests used:
[1] = tested on: Candida parapsilosis; experiment: Antimicrobial activity against Candida parapsilosis MTCC 1744 assessed as growth inhibition after 24 hrs by agar well diffusion method; assay type: functional; details: Lodderomyces parapsilosis, MTCC 1744, 24 h
[2] = tested on: Candida albicans; experiment: Antimicrobial activity against Candida albicans MTCC 227 assessed as growth inhibition after 24 hrs by agar well diffusion method; assay type: functional; details: MTCC 227, 24 h
[3] = tested on: Candida albicans; experiment: Fungicidal activity against Candida albicans MTCC 1637 after 24 hrs by serial dilution method; assay type: functional; details: MTCC 1637, 24 h
[4] = tested on: Candida albicans; experiment: Antimicrobial activity against Candida albicans MTCC 3958 assessed as growth inhibition after 24 hrs by agar well diffusion method; assay type: functional; details: MTCC 3958, 24 h
[5] = tested on: [Candida] aaseri; experiment: Fungicidal activity against Candida aaseri MTCC 1962 after 24 hrs by serial dilution method; assay type: functional; details: Yamadazyma aaseri, MTCC 1962, 24 h
[6] = tested on: Pichia sporocuriosa; experiment: Antimicrobial activity against Issatchenkia hanoiensis MTCC 4755 assessed as growth inhibition after 24 hrs by agar well diffusion method; assay type: functional; details: MTCC 4755, 24 h
[7] = tested on: Pichia sporocuriosa; experiment: Fungicidal activity against Issatchenkia hanoiensis MTCC 4755 after 24 hrs by serial dilution method; assay type: functional; details: MTCC 4755, 24 h
[8] = tested on: Candida albicans; experiment: Antimicrobial activity against Candida albicans MTCC 3018 assessed as growth inhibition after 24 hrs by agar well diffusion method; assay type: functional; details: MTCC 3018, 24 h
[9] = tested on: Bacillus subtilis; experiment: Antibiofilm activity against Bacillus subtilis MTCC 121 after 24 hrs by crystal violet staining based assay; assay type: functional, organism-based; details: MTCC 121, 24 h
Procedure, shortened: (§1)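 Biofilm inhibition tested for amine esters and esterquats. IC50 values (µg/mL) are the mean of three determinations, with ciprofloxacin as reference.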

[10] = tested on: [Candida] aaseri; experiment: Antimicrobial activity against Candida aaseri MTCC 1962 assessed as growth inhibition after 24 hrs by agar well diffusion method; assay type: functional; details: Yamadazyma aaseri, MTCC 1962, 24 h
[11] = tested on: Staphylococcus aureus; experiment: Bactericidal activity against Staphylococcus aureus MLS16 MTCC 2940 after 24 hrs by serial dilution method; assay type: functional; details: MLS16 MTCC 2940, 24 h
[12] = tested on: Nakaseomyces glabratus; experiment: Fungicidal activity against Candida glabrata MTCC 3019 after 24 hrs by serial dilution method; assay type: functional; details: MTCC 3019, 24 h
[13] = tested on: Candida albicans; experiment: Antimicrobial activity against Candida albicans MTCC 3017 assessed as growth inhibition after 24 hrs by agar well diffusion method; assay type: functional; details: MTCC 3017, 24 h
[14] = tested on: Candida albicans; experiment: Antimicrobial activity against Candida albicans MTCC 7315 assessed as growth inhibition after 24 hrs by agar well diffusion method; assay type: functional; details: MTCC 7315, 24 h
[15] = tested on: Candida albicans; experiment: Fungicidal activity against Candida albicans MTCC 3018 after 24 hrs by serial dilution method; assay type: functional; details: MTCC 3018, 24 h
[16] = tested on: Candida albicans; experiment: Fungicidal activity against Candida albicans MTCC 3017 after 24 hrs by serial dilution method; assay type: functional; details: MTCC 3017, 24 h
[17] = tested on: Bacillus subtilis; experiment: Antimicrobial activity against Bacillus subtilis MTCC 121 assessed as growth inhibition after 24 hrs by agar well diffusion method; assay type: functional; details: MTCC 121, 24 h
[18] = tested on: Candida albicans; experiment: Antimicrobial activity against Candida albicans MTCC 183 assessed as growth inhibition after 24 hrs by agar well diffusion method; assay type: functional; details: MTCC 183, 24 h
[19] = tested on: Candida albicans; experiment: Fungicidal activity against Candida albicans MTCC 227 after 24 hrs by serial dilution method; assay type: functional; details: MTCC 227, 24 h
[20] = tested on: Candida albicans; experiment: Fungicidal activity against Candida albicans MTCC 183 after 24 hrs by serial dilution method; assay type: functional; details: MTCC 183, 24 h
[21] = tested on: Candida albicans; experiment: Antimicrobial activity against Candida albicans MTCC 4748 assessed as growth inhibition after 24 hrs by agar well diffusion method; assay type: functional; details: MTCC 4748, 24 h
[22] = tested on: Candida albicans; experiment: Fungicidal activity against Candida albicans MTCC 854 after 24 hrs by serial dilution method; assay type: functional; details: MTCC 854, 24 h
[23] = tested on: Pseudomonas aeruginosa; experiment: Antimicrobial activity against Pseudomonas aeruginosa MTCC 2453 assessed as growth inhibition after 24 hrs by agar well diffusion method; assay type: functional; details: MTCC 2453, 24 h
[24] = tested on: Micrococcus luteus; experiment: Bactericidal activity against Micrococcus luteus MTCC 2470 after 24 hrs by serial dilution method; assay type: functional; details: MTCC 2470, 24 h
[25] = tested on: Candida albicans; experiment: Fungicidal activity against Candida albicans MTCC 3958 after 24 hrs by serial dilution method; assay type: functional; details: MTCC 3958, 24 h
[26] = tested on: Staphylococcus aureus; experiment: Antimicrobial activity against Staphylococcus aureus MTCC 96 assessed as growth inhibition after 24 hrs by agar well diffusion method; assay type: functional; details: MTCC 96, 24 h
[27] = tested on: Raoultella planticola; experiment: Antimicrobial activity against Klebsiella planticola MTCC 530 assessed as growth inhibition after 24 hrs by agar well diffusion method; assay type: functional; details: MTCC 530, 24 h
[28] = tested on: Raoultella planticola; experiment: Bactericidal activity against Klebsiella planticola MTCC 530 after 24 hrs by serial dilution method; assay type: functional; details: MTCC 530, 24 h
[29] = tested on: Micrococcus luteus; experiment: Antimicrobial activity against Micrococcus luteus MTCC 2470 assessed as growth inhibition after 24 hrs by agar well diffusion method; assay type: functional; details: MTCC 2470, 24 h
[30] = tested on: Escherichia coli; experiment: Bactericidal activity against Escherichia coli MTCC 739 after 24 hrs by serial dilution method; assay type: functional; details: MTCC 739, 24 h
[31] = tested on: Candida albicans; experiment: Fungicidal activity against Candida albicans MTCC 4748 after 24 hrs by serial dilution method; assay type: functional; details: MTCC 4748, 24 h
[32] = tested on: Bacillus subtilis; experiment: Bactericidal activity against Bacillus subtilis MTCC 121 after 24 hrs by serial dilution method; assay type: functional; details: MTCC 121, 24 h
[33] = tested on: Staphylococcus aureus; experiment: Antibiofilm activity against Staphylococcus aureus MTCC 96 after 24 hrs by crystal violet staining based assay; assay type: functional, organism-based; details: MTCC 96, 24 h; procedure, shortened: as §1
[34] = tested on: Micrococcus luteus; experiment: Antibiofilm activity against Micrococcus luteus MTCC 2470 after 24 hrs by crystal violet staining based assay; assay type: functional, organism-based; details: MTCC 2470, 24 h; procedure, shortened: as §1
[35] = tested on: Pichia kudriavzevii; experiment: Antimicrobial activity against Candida krusei MTCC 3020 assessed as growth inhibition after 24 hrs by agar well diffusion method; assay type: functional; details: MTCC 3020, 24 h
[36] = tested on: Nakaseomyces glabratus; experiment: Antimicrobial activity against Candida glabrata MTCC 3019 assessed as growth inhibition after 24 hrs by agar well diffusion method; assay type: functional; details: MTCC 3019, 24 h
[37] = tested on: Candida albicans; experiment: Antimicrobial activity against Candida albicans MTCC 1637 assessed as growth inhibition after 24 hrs by agar well diffusion method; assay type: functional; details: MTCC 1637, 24 h
[38] = tested on: Escherichia coli; experiment: Antimicrobial activity against Escherichia coli MTCC 739 assessed as growth inhibition after 24 hrs by agar well diffusion method; assay type: functional; details: MTCC 739, 24 h
[39] = tested on: Staphylococcus aureus; experiment: Bactericidal activity against Staphylococcus aureus MTCC 96 after 24 hrs by serial dilution method; assay type: functional; details: MTCC 96, 24 h
[40] = tested on: Pichia kudriavzevii; experiment: Fungicidal activity against Candida krusei MTCC 3020 after 24 hrs by serial dilution method; assay type: functional; details: MTCC 3020, 24 h
[41] = tested on: Staphylococcus aureus; experiment: Antimicrobial activity against Staphylococcus aureus MLS16 MTCC 2940 assessed as growth inhibition after 24 hrs by agar well diffusion method; assay type: functional; details: MLS16 MTCC 2940, 24 h
[42] = tested on: Staphylococcus aureus; experiment: Antibiofilm activity against Staphylococcus aureus MLS16 MTCC 2940 after 24 hrs by crystal violet staining based assay; assay type: functional, organism-based; details: MLS16 MTCC 2940, 24 h; procedure, shortened: as §1
[43] = tested on: Candida parapsilosis; experiment: Fungicidal activity against Candida parapsilosis MTCC 1744 after 24 hrs by serial dilution method; assay type: functional; details: Lodderomyces parapsilosis, MTCC 1744, 24 h
[44] = tested on: Candida albicans; experiment: Fungicidal activity against Candida albicans MTCC 7315 after 24 hrs by serial dilution method; assay type: functional; details: MTCC 7315, 24 h
[45] = tested on: Candida albicans; experiment: Antimicrobial activity against Candida albicans MTCC 854 assessed as growth inhibition after 24 hrs by agar well diffusion method; assay type: functional; details: MTCC 854, 24 h

CCCCCC[N+](C)(C)CCCCCCCCCCC(=O)OC.[Cl-]
2.5 µg/mL: IC50 [33]
15.6 µg/mL: MIC [1] | MIC [6] | MIC [8] | MBC [11] | MIC [13] | MIC [14] | MIC [18] | MIC [21] | MIC [27] | MFC [31] | MIC [35] | MIC [36] | MFC [44] | MIC [45]
3.9 µg/mL: MIC [26] | MIC [29]
> 125 µg/mL: MIC [23]
31.2 µg/mL: MIC [2] | MIC [4] | MFC [7] | MIC [10] | MFC [12] | MFC [15] | MFC [16] | MFC [20] | MFC [22] | MFC [25] | MBC [28] | MIC [37] | MIC [38] | MFC [40] | MFC [43]
4.8 µg/mL: IC50 [9]
62.5 µg/mL: MFC [3] | MFC [5] | MFC [19] | MBC [30]
7.8 µg/mL: MIC [17] | MBC [24] | MBC [32] | MBC [39] | MIC [41]
2.1 µg/mL: IC50 [34]
3.2 µg/mL: IC50 [42]

CCCCCCCC[N+](C)(CCCCCCCC)CCCCCCCCCCC(=O)OC.[Cl-]
31.2 µg/mL: MIC [4] | MFC [5] | MIC [6] | MFC [7] | MIC [8] | MFC [12] | MFC [15] | MFC [16] | MIC [18] | MFC [19] | MFC [20] | MFC [22] | MFC [25] | MIC [27] | MFC [31] | MIC [35] | MIC [36] | MIC [37] | MFC [40] | MFC [43]
15.6 µg/mL: MIC [2] | MIC [10] | MBC [11] | MIC [13] | MIC [14] | MIC [21] | MBC [32] | MBC [39] | MFC [44] | MIC [45]
7.8 µg/mL: MIC [17] | MBC [24] | MIC [41]
2 µg/mL: IC50 [34]
3.9 µg/mL: MIC [26] | MIC [29]
4.6 µg/mL: IC50 [9]
3.2 µg/mL: IC50 [33]
> 125 µg/mL: MIC [23] | MBC [28] | MBC [30] | MIC [38]
62.5 µg/mL: MIC [1] | MFC [3]
4.8 µg/mL: IC50 [42]

From ChEMBL document CHEMBL3784971, “Synthesis, characterization, antimicrobial and biofilm inhibitory studies of new esterquats” (Bioorg Med Chem Lett, 2016)
